In PMC3873039 (Anti-Cancer Agents in Medicinal Chemistry, 2013):
pEC50, pIC50: −log10 of the molar value.

Legend:
CCRF-CEM [1] = assay: Hoechst 33342 nuclear morphological analysis of apoptosis; assay type: cell-based; details: Homo sapiens, 24 h, read-out: AP50 (50% induction of apoptosis), Hoechst 33342 staining (Hoe)
Outline: (§1)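 Seeded at 0.5 x 10⁶ cells/well in 12-well plates and treated 24 h. Cells were pelleted (400 g, 5 min, 4 °C), washed in PBS, fixed in 4% paraformaldehyde, cytospun, air-dried, then stained with 10 μg/ml Hoechst 33342 for 10 min in the dark. Fluorescence microscopy: 200 cells counted, scored by condensed/intense nuclei, shrinkage, blebbing and apoptotic bodies. % apoptotic nuclei calculated. AP50 = concentration giving 50% apoptotic cells.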

non-tumor cells (CD34+) [2] = assay: Hoechst 33342 nuclear morphological analysis of apoptosis; assay type: cell-based; details: 24 h, read-out: AP50 (50% induction of apoptosis), Hoechst 33342 staining (Hoe)
Outline: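 CD34+ cells treated 24 h across the IC25–IC50 range, then pelleted (400 g, 4 °C) and fixed in 4% paraformaldehyde/PBS. Cytospins were air-dried and stained with 10 μg/ml Hoechst 33342 for 10 min in the dark, then viewed by fluorescence microscopy. 200 cells were scored per sample as % apoptotic nuclei (shrinkage, blebbing, chromatin condensation, apoptotic bodies). AP50 = concentration giving 50% apoptosis.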

K562 [3] = assay: Cell cycle analysis, propidium iodide flow cytometry; assay type: cell-based, human; details: K562, IC50 dose, 24 h
Outline: (§2)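 Seeded at 0.5 x 10^6 cells per well in 12-well plates and treated 24 h at the IC50 concentration of each test compound from CellTiter-Glo. Cells were pelleted (400 g, 5 min), PBS-washed and fixed in 80% ethanol overnight at -20 °C. Staining used 50 µg/mL PI plus RNase overnight at 4 °C.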

CCRF-CEM [4] = assay: NucView caspase 3 activity assay by flow cytometry; assay type: cell-based, human; details: 24 h; for pEC50: Homo sapiens, read-out: AP50 (50% induction of apoptosis), Caspase 3 activity assay (C3); for The lowest dose of polyphenols at which there was a significant induction of apoptosis compared to the vehicle control: caspase 3 activity, p<0.05
Outline: (§3)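 Seeded at 0.5 x 10⁶ cells/well and treated 24 h, with series of 0–50 or 0–250 µM depending on compound. Normalized to vehicle (0% apoptosis). Mean ± STD, three independent experiments in triplicate. One-way ANOVA/Tukey, p<0.05. AP50 = concentration giving 50% apoptotic cells.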

KG1a [5] = assay: CellTiter-Glo luminescent cell viability assay; assay type: cell-based, human; details: 24 h; for pIC50: Homo sapiens, KG-1a, read-out: IC50 (50% inhibition of cellular proliferation); for The lowest dose of polyphenols at which there was a significant inhibition of cell proliferation compared to the vehicle control: KG1a, doses 0, 2, 10, 50, 250, 500 µM, p<0.05
Outline: (§4)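 Cells grown in RPMI 1640 with 10% FBS, 1.5 mM L-glutamine and penicillin/streptomycin at 37 °C, 5% CO2. Seeded at 2.5 x 10³ cells/well and exposed 24 h to ethanol-dissolved test compound (0, 2, 10, 50, 250, 500 µM) with 0.1% ethanol vehicle. ATP luminescence normalized to vehicle (100%). IC50 taken from linear regression. Lowest significant dose set by one-way ANOVA/Tukey, p<0.05. Triplicates, three independent experiments.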

CCRF-CEM [6] = assay: Cell cycle analysis, propidium iodide flow cytometry; assay type: cell-based, human; details: IC50 dose, 24 h, vehicle control G0/G1 = 41.9%
Outline: as §2

[7] = test system: non-tumor cord blood (CD34+) cells; assay: CellTiter-Glo luminescent cell viability assay; assay type: cell-based; details: 24 h; for pIC50: read-out: IC50 (50% inhibition of cellular proliferation), CD34+ non-tumour control cells, 24 h treatment; for The lowest dose of polyphenols at which there was a significant inhibition of cell proliferation compared to the vehicle control: CD34+ non-tumour control cells, doses 0, 2, 10, 50, 250, 500 µM, p<0.05
Outline: as §4

JURKAT = assay: CellTiter-Glo luminescent cell viability assay; assay type: cell-based, human; details: 24 h, doses 0, 2, 10, 50, 250, 500 µM, p<0.05
Outline: as §4

KG1a [8] = assay: NucView caspase 3 activity assay by flow cytometry; assay type: cell-based, human; details: 24 h; for pEC50: Homo sapiens, KG-1a, read-out: AP50 (50% induction of apoptosis), Caspase 3 activity assay (C3); for The lowest dose of polyphenols at which there was a significant induction of apoptosis compared to the vehicle control: KG1a, caspase 3 activity, p<0.05
Outline: as §3

THP-1 [9] = assay: Cell cycle analysis, propidium iodide flow cytometry; assay type: cell-based, human; details: THP-1, IC50 dose, 24 h; for Percentage of cells in G0/G1 phase of cell cycle (significant accumulation): vehicle control G0/G1 = 42.3%
Outline: as §2

U937 [10] = assay: CellTiter-Glo luminescent cell viability assay; assay type: cell-based, human; details: U937, 24 h, doses 0, 2, 10, 50, 250, 500 µM, p<0.05
Outline: as §4

U937 [11] = assay: Hoechst 33342 nuclear morphological analysis of apoptosis; assay type: cell-based; details: Homo sapiens, U-937, 24 h, read-out: AP50 (50% induction of apoptosis), Hoechst 33342 staining (Hoe)
Outline: as §1

MOLT-3 [12] = assay: CellTiter-Glo luminescent cell viability assay; assay type: cell-based, human; details: MOLT-3, 24 h, doses 0, 2, 10, 50, 250, 500 µM, p<0.05
Outline: as §4

non-tumor cells (CD34+) [13] = assay: NucView caspase 3 activity assay by flow cytometry; assay type: cell-based; details: 24 h; for pEC50: read-out: AP50 (50% induction of apoptosis), Caspase 3 activity assay (C3); for The lowest dose of polyphenols at which there was a significant induction of apoptosis compared to the vehicle control: CD34+ non-tumour control cells, caspase 3 activity, p<0.05
K562 [14] = assay: Hoechst 33342 nuclear morphological analysis of apoptosis; assay type: cell-based; details: Homo sapiens, K562, 24 h, read-out: AP50 (50% induction of apoptosis), Hoechst 33342 staining (Hoe)
Outline: as §1

K562 [15] = assay: CellTiter-Glo luminescent cell viability assay; assay type: cell-based, human; details: K562, 24 h, doses 0, 2, 10, 50, 250, 500 µM, p<0.05
Outline: as §4

MOLT-3 [16] = assay: NucView caspase 3 activity assay by flow cytometry; assay type: cell-based, human; details: for pEC50: Homo sapiens, MOLT-3, 24 h, read-out: AP50 (50% induction of apoptosis), Caspase 3 activity assay (C3); for The lowest dose of polyphenols at which there was a significant induction of apoptosis compared to the vehicle control: MOLT-3, caspase 3 activity, 24 h, p<0.05
Outline: as §3

K562 [17] = assay: NucView caspase 3 activity assay by flow cytometry; assay type: cell-based, human; details: for pEC50: Homo sapiens, K562, 24 h, read-out: AP50 (50% induction of apoptosis), Caspase 3 activity assay (C3); for The lowest dose of polyphenols at which there was a significant induction of apoptosis compared to the vehicle control: K562, caspase 3 activity, 24 h, p<0.05
Outline: as §3

THP-1 [18] = assay: CellTiter-Glo luminescent cell viability assay; assay type: cell-based, human; details: THP-1, 24 h, doses 0, 2, 10, 50, 250, 500 µM, p<0.05
Outline: as §4

THP-1 [19] = assay: NucView caspase 3 activity assay by flow cytometry; assay type: cell-based, human; details: for pEC50: Homo sapiens, THP-1, 24 h, read-out: AP50 (50% induction of apoptosis), Caspase 3 activity assay (C3); for The lowest dose of polyphenols at which there was a significant induction of apoptosis compared to the vehicle control: THP-1, caspase 3 activity, 24 h, p<0.05
Outline: as §3

HL60 = assay: NucView caspase 3 activity assay by flow cytometry; assay type: cell-based, human; details: for The lowest dose of polyphenols at which there was a significant induction of apoptosis compared to the vehicle control: HL60, caspase 3 activity, 24 h, p<0.05; for pEC50: Homo sapiens, HL-60, 24 h, read-out: AP50 (50% induction of apoptosis), Caspase 3 activity assay (C3)
Outline: as §3

[20] = test system: non-tumor progenitor cells (CD34+); assay: Cell cycle analysis, propidium iodide flow cytometry; assay type: cell-based; details: 24 h, within the IC50 ranges used to treat the leukemic cell lines

| pEC50 (CCRF-CEM [1]) | pEC50 (CCRF-CEM [4]) | pEC50 (KG1a [8]) | pEC50 (U937 [11]) | pEC50 (K562 [14]) | pEC50 (MOLT-3 [16]) | Structure (SMILES) | pEC50 (non-tumor cells (CD34+) [2]) | The lowest dose of polyphenols at which there was a significant induction of apoptosis compared to the vehicle control (CCRF-CEM [4]) [µM] | pIC50 (KG1a [5]) | The lowest dose of polyphenols at which there was a significant inhibition of cell proliferation compared to the vehicle control (KG1a [5]) [µM] | Percentage of cells in G0/G1 phase of cell cycle (significant accumulation) (CCRF-CEM [6]) | pIC50 [7] | The lowest dose of polyphenols at which there was a significant inhibition of cell proliferation compared to the vehicle control [7] [µM] | The lowest dose of polyphenols at which there was a significant inhibition of cell proliferation compared to the vehicle control (JURKAT) [µM] | The lowest dose of polyphenols at which there was a significant induction of apoptosis compared to the vehicle control (KG1a [8]) [µM] | The lowest dose of polyphenols at which there was a significant inhibition of cell proliferation compared to the vehicle control (U937 [10]) [µM] | The lowest dose of polyphenols at which there was a significant inhibition of cell proliferation compared to the vehicle control (MOLT-3 [12]) [µM] | pEC50 (non-tumor cells (CD34+) [13]) | The lowest dose of polyphenols at which there was a significant induction of apoptosis compared to the vehicle control (non-tumor cells (CD34+) [13]) [µM] | The lowest dose of polyphenols at which there was a significant inhibition of cell proliferation compared to the vehicle control (K562 [15]) [µM] | also measured |
| --- | --- | --- | --- | --- | --- | --- | --- | --- | --- | --- | --- | --- | --- | --- | --- | --- | --- | --- | --- | --- | --- |
| 3.82 | 4.30 | < 3.60 | 3.71 | 3.30 | 4.30 | O=C1c2cccc(O)c2C(=O)c2c(O)cc(CO)cc21 [Aloe - Emodin, Aloe-emodin] | < 3.30 | 50 | 3.51 | 50 | G0/G1 =49% | < 3.30 | 500 | 50 | 50 | 50 | 50 | < 3.60 | 250 | 50 | Percentage of cells in G2/M phase of cell cycle (significant accumulation) (K562 [3]; vehicle control G2/M = 13.6%): G2/M =20%; Percentage of cells in G0/G1 phase of cell cycle (significant accumulation) (THP-1 [9]): G0/G1 =52%; The lowest dose of polyphenols at which there was a significant induction of apoptosis compared to the vehicle control (MOLT-3 [16]): 50 µM; pEC50 (K562 [17]): < 3.60; The lowest dose of polyphenols at which there was a significant induction of apoptosis compared to the vehicle control (K562 [17]): 50 µM; The lowest dose of polyphenols at which there was a significant inhibition of cell proliferation compared to the vehicle control (THP-1 [18]): 250 µM; pEC50 (THP-1 [19]): < 3.60; The lowest dose of polyphenols at which there was a significant induction of apoptosis compared to the vehicle control (THP-1 [19]): 50 µM; The lowest dose of polyphenols at which there was a significant induction of apoptosis compared to the vehicle control (HL60): 50 µM; pEC50 (HL60): 3.73; Cell cycle arrest in non-tumour control cells [20]: No Arrest <500µM |
| 4.00 | 4.30 | 4.05 | 3.89 | 3.72 | 4.30 | O=c1cc(-c2ccc(O)cc2)oc2cc(O)cc(O)c12 [Apigenin] | < 3.30 | 10 | 3.30 | 10 | G0/G1 =52.2% | < 3.30 | 500 | 50 | 10 | 10 | 50 | < 3.60 | 250 | 10 | Percentage of cells in S phase of cell cycle (significant accumulation) (K562 [3]; vehicle control S = 32.06%): S =50.2%; Percentage of cells in G2/M phase of cell cycle (significant accumulation) (THP-1 [9]; vehicle control G2/M = 26.4%): G2/M =32%; The lowest dose of polyphenols at which there was a significant induction of apoptosis compared to the vehicle control (MOLT-3 [16]): 50 µM; pEC50 (K562 [17]): 3.82; The lowest dose of polyphenols at which there was a significant induction of apoptosis compared to the vehicle control (K562 [17]): 10 µM; The lowest dose of polyphenols at which there was a significant inhibition of cell proliferation compared to the vehicle control (THP-1 [18]): 10 µM; pEC50 (THP-1 [19]): 3.96; The lowest dose of polyphenols at which there was a significant induction of apoptosis compared to the vehicle control (THP-1 [19]): 10 µM; The lowest dose of polyphenols at which there was a significant induction of apoptosis compared to the vehicle control (HL60): 50 µM; pEC50 (HL60): 4.08; Cell cycle arrest in non-tumour control cells [20]: No Arrest ≤250µM |
| 3.60 | 3.70 | < 3.60 | 3.85 | < 3.30 | 3.70 | O=C(O)c1cc(O)c2c(c1)C(=O)c1cccc(O)c1C2=O [Rhein] | < 3.30 | 50 | 3.77 | 50 | G0/G1 =54% | 3.42 | 250 | 50 | 50 | 50 | 50 | < 3.60 | 50 | 50 | Percentage of cells in G0/G1 phase of cell cycle (significant accumulation) (THP-1 [9]): G0/G1 =47%; The lowest dose of polyphenols at which there was a significant induction of apoptosis compared to the vehicle control (MOLT-3 [16]): 50 µM; pEC50 (K562 [17]): < 3.60; The lowest dose of polyphenols at which there was a significant induction of apoptosis compared to the vehicle control (K562 [17]): 50 µM; The lowest dose of polyphenols at which there was a significant inhibition of cell proliferation compared to the vehicle control (THP-1 [18]): 50 µM; pEC50 (THP-1 [19]): 4.30; The lowest dose of polyphenols at which there was a significant induction of apoptosis compared to the vehicle control (THP-1 [19]): 50 µM; The lowest dose of polyphenols at which there was a significant induction of apoptosis compared to the vehicle control (HL60): 50 µM; pEC50 (HL60): < 3.60; Cell cycle arrest in non-tumour control cells [20]: No Arrest <50µM |
